# dFosB activator – mouse delta FosB homodimer activation | AID 493131 | 0.99% of 340,000 active | activation, % at 25 µM | purified delta FosB, TAMRA-CDK5 oligo fluorescence polarization; percent of positive-control signal above neutral wells | P13346;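 active = mean activation above about 17%, with every replicate also reaching it, limit read from the data, passing the limit was not always enough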
# SR-BI uptake up – enhances SR-BI lipid uptake from DiI-HDL | AID 504775 | CHO ldlA[mSR-BI] cells, DiI-HDL uptake fluorescence, 3 h; 100 = double the neutral-control signal | 0.096% of 320,000 active | activation, % at 12.5 µM;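 active = mean replicate activation of at least 60% and every replicate at or above 60%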;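 also: 0% = median plate neutral-control signal and 100% = twice that signal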
#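 system = CHO ldlA[mSR-BI] cells, LDL receptor-null, SR-BI overexpressing | medium = Ham's F12 with 0.5% BSA, HEPES 25 mM, pH 7.4 | probe or stimulus = DiI-HDL 10 µg/mL | compound dosing = single-point compound dose | incubation = compound exposure 3 h, 37 °C | technique = DiI fluorescence, bottom read | read-out = cell-associated DiI fluorescence as measure of HDL uptake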
# CAL PDZ FP-1 – inhibitors of human CAL PDZ peptide binding | Q9HD26 | purified CAL PDZ, TMR-peptide fluorescence polarization, 1 h | inhibition, % at 24.9 µM | 0.92% of 300,000 active;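 active = mean inhibition of at least 30% with at least half of replicates also reaching 30%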;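 also: 0% = DMSO neutral control and 100% = excess unlabeled competitor peptide PRC23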
# CAL PDZ FP-2 – inhibitors of human CAL PDZ peptide binding. 0.02% of 330,000 active. Q9HD26. AID 504414. inhibition, % at 20 µM. purified CAL PDZ, TMR-peptide fluorescence polarization, 1 h;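 active = highest replicate inhibition of at least 40%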;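 also: plate controls were DMSO neutral control wells for no effect and unlabeled competitor peptide control wells for full effect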
#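 Test system: purified CerCALP PDZ construct; Compound dosing: one concentration, 20 µM compound; Also added: TMR-labelled reporter peptide T*-PRC34 bound in PDZ groove; Read-out: inhibition from polarization loss; Controls: unlabelled peptide and DMSO controls; Signal: FP readout, S and P plane fluorescence; Incubation: 1 h at RT.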
# SR-BI HDL uptake – inhibitors of mouse SR-BI mediated HDL lipid uptake | Q61009 | ldlA[mSR-BI] CHO cells, DiI-HDL uptake fluorescence, 3 h | inhibition, % at 12.5 µM | 0.96% of 320,000 active | AID 488896;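 active = mean replicate inhibition of at least 70% and a set share of replicates each scoring 70 or more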;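 also: 0% = median of neutral control wells and 100% = median of positive control wells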
# Target sequence (Q61009 whole entry, looked up): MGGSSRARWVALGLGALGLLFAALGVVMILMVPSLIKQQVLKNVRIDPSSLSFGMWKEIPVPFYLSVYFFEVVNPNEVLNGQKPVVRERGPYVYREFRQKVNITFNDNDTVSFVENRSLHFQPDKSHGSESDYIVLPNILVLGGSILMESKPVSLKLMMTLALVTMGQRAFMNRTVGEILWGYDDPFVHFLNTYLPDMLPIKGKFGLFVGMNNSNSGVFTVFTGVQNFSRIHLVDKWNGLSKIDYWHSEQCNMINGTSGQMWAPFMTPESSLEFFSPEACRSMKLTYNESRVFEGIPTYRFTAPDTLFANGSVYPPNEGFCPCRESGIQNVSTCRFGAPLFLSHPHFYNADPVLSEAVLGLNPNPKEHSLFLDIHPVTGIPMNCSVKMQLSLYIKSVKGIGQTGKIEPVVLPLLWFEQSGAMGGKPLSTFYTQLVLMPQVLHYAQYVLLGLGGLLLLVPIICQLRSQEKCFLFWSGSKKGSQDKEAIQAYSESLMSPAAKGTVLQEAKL
# The depositor's hits bear a star; u = inconclusive; x = no result shown; + = active, no number. Most compounds without a hit are left out; they make up all but 2.8% or so of the library.
SMILES,dFosB activator,SR-BI uptake up,CAL PDZ FP-1,CAL PDZ FP-2,SR-BI HDL uptake
CN(c1ccc(OCC(=O)N2CCC(C(N)=O)CC2)cc1)S(=O)(=O)c1cccs1,5,-1,62*,0,1
COc1ccc(-c2nnn(CC(=O)N(C3CCCC3)C(C)C(=O)NC3CCCC3)n2)cc1OC (centres undefined),-8,-52,-5,-6,52
CCN(CC)S(=O)(=O)c1ccc(N2CCOCC2)c(NC(=O)c2cc([N+](=O)[O-])ccc2Cl)c1,2,22,40*,-1,-22
Cc1ccc(NC2CCCN(C(=O)CCN3CCCCO3)C2)cc1C (centres undefined),-8,22,62*,1,-22
Cc1ccc(-c2n[nH]c(=S)c3ccccc23)cc1S(=O)(=O)NCC1CCCO1 (centres undefined),-3,-25,39*,-4,25
COc1ccc(N=C2S/C(=C\c3ccc(Cl)c([N+](=O)[O-])c3)C(=O)N2CCN(C)C)cc1,23*,3,-3,x,-3
O=C(CCC(=O)N1CCN(S(=O)(=O)c2ccccc2)CC1)c1ccc(Br)cc1,-7,3,x,0,-3
O=S(=O)(c1cccc(-c2csc(N/N=C/c3ccco3)n2)c1)N1CCOCC1,-5,-72,-5,-2,72*
CCn1c(C(C)NC(=O)c2cccc(C)c2)n[nH]c1=S (centres undefined),4,6,8,0,-6
CCN(CC)S(=O)(=O)c1cccc(NC(=O)c2ccc(C#N)cc2)c1,-16,-77,6,-2,77*
O=C(Nc1ccc(Cl)cc1)N[C@@H]1c2c(ccc3ccccc23)OC[C@@H]1CO,12,-82,x,-2,82*
COc1ccccc1N1CCN(C2CC(=O)N(c3cccc(Cl)c3)C2=O)CC1 (centres undefined),-2,-8,-2,-1,8
O=C1CC(c2ccc3c(c2)OCCO3)Oc2ccc([N+](=O)[O-])cc21 (centres undefined),-5,-17,79*,0,17
Cc1[nH]n(-c2nc(-c3ccc(Cl)cc3)cs2)c(=O)c1N=Nc1ccc(O)cc1,-3,-111,0,1,110*
CN(Cc1ccccc1)S(=O)(=O)c1ccc(N2CCOCC2)nc1,4,3,73*,1,-3
CCCn1c(SCC(=O)Nc2ccc(F)c(Cl)c2)nc(O)cc1=O,-3,3,x,0,-3
O=[N+]([O-])c1cc(-c2cnc3ccccc3n2)ccc1Oc1ccc(Cl)cc1,-2,4,+,-1,-4
O=C(CN1C(=O)NC2(CCCCCC2)C1=O)N1CCN(c2ccc(F)cc2)CC1,-5,-32,-2,0,32
CC1=NOC(=O)/C1=C\c1ccc(-c2ccc(Cl)cc2Cl)o1,-1,-129,-5,-2,129*
CCCN(CCC)CCCNC(=O)c1cc2c(-c3ccc(OC)c(OC)c3)nn(C)c2s1,0,-14,-4,0,14
C[C@]12C(=O)N(c3ccc(Br)cc3)C(=O)N1[C@@H]1c3ccccc3OC[C@@H]1[C@H]2c1ccccc1,-2,-75,0,1,75*
Cc1cc(C)nc(N/N=C/C2=C(N3CCOCC3)C(=C/c3ccccc3)/CC2)n1,0,-90,3,1,90*
O=C(CCN1CCN(C(c2ccccc2)c2ccccc2)CC1)N/N=C/c1ccc(O)cc1,5,1,-2,2,-1
COc1cc(OC)c(OC)cc1/C=N/Nc1nc2ccccc2[nH]1,5,-9,-1,2,9
COc1ccc(OC)c(N(CC(=O)N2CCCCC2)S(=O)(=O)c2ccc(OC)c(OC)c2)c1,-3,55,-1,-2,-55
SMILES,dFosB activator,SR-BI uptake up,CAL PDZ FP-1,CAL PDZ FP-2,SR-BI HDL uptake
Fc1ccc(-c2cc3nc(-c4ccccc4)cc(N4CCOCC4)n3n2)cc1,-8,-73,-3,-2,73*
COc1ccc(C(=O)Nc2ccc(Nc3ccccc3)cc2)cc1Br,-3,-98,-1,0,98*
CSc1cccc(NC(=O)/C=C/c2cccc(Cl)c2)c1,5,-75,-4,-3,75*
COC(=O)c1c(NC(=O)C2COc3ccccc3O2)sc2c1CCN(C(C)=O)C2 (centres undefined),-15,-53,-4,-5,53
Cc1ccccc1Nc1nc(N)nc(COC(=O)c2ccc([N+](=O)[O-])o2)n1,-3,11,-2,-1,-11
Cc1ccc(C(=O)Nc2cccc([N+](=O)[O-])c2)cc1S(=O)(=O)Nc1cccc(C(=O)O)c1,-4,8,-1,-1,-8
CCOC(=O)C1CCCN(C(=O)/C(=C/c2ccco2)NC(=O)c2ccccc2)C1 (centres undefined),-4,x,x,-2,x
Cc1ccc(S(=O)(=O)N2CC(C)N(C(=O)N3CCOCC3)C2)cc1 (centres undefined),3,x,-4,-2,x
CN1CCN(c2ccc(Cl)cc2NC(=O)C2COc3ccccc3O2)CC1 (centres undefined),-8,-17,71*,-3,17
N=C1C=CC(=C(c2ccc(N)cc2)c2ccc(N)cc2)C=C1,-1,-104,3,2,104*
Nc1cc(=O)[nH]c(SCC(=O)N2N=C(c3ccc4ccccc4c3)CC2c2ccccc2)n1 (centres undefined),9,-17,32*,0,17
CC1(C)Oc2ccccc2OC1(O)c1ccc2ccccc2n1 (centres undefined),-3,22,-6,0,-22
CS(=O)(=O)N(CC(=O)NCc1ccco1)c1cccc([N+](=O)[O-])c1,-1,-5,-1,0,5
CCOc1ccccc1NC(=O)c1cc(-c2cc(OC)c(OC)c(OC)c2)nc2ccccc12,-11,-72,x,-4,72*
O=C(NCc1ccccc1F)C1CCN(C(=O)c2sccc2-n2cccc2)CC1,1,-69,5,0,69
Cc1cccc(NC(=O)NNC(=O)COc2ccc3ccccc3c2)c1,u,12,2,0,-12
CCCn1nnnc1SCC(=O)N1CCCC1,-9,u,43*,-1,-81
O=C(Nc1cnccn1)Nc1ccccc1F,-1,14,52*,-1,-14
O=C1CCc2cc(S(=O)(=O)NC3CCCCC3)ccc2N1,1,-2,x,1,2
Cc1oc(C(=O)O)cc1COc1ccc2c(C)cc(=O)oc2c1,-2,-11,-4,0,11
CC(C)N(Cc1nccn1C)C(=O)c1ccc2oc(Cc3ccccc3)nc2c1,-3,2,-5,-2,-2
Cc1ccc(C(=O)NC2CCCN(c3ccc(C(F)(F)F)cn3)C2)cn1 (centres undefined),-8,13,45*,0,-13
COc1ccccc1C(=O)NC(=O)COC(=O)c1cccc(OC(F)F)c1,2,6,-1,-2,-6
Cc1ccc2c(c1)c1nc3ccccc3nc1n2CCN1CCOCC1,-46,-42,x,-2,42
O=C(Cc1csc(Nc2nc(=S)[nH]c3ccccc23)n1)NCc1ccc(Cl)cc1,-1,-34,x,-3,34
Cc1ccc(CNC(=O)[C@@H](NC(=O)C2CCN(C(=O)[C@@H](N)CC(C)C)CC2)C(C)C)cc1,-7,19,2,1,-19
O=C(CSc1nnc(COc2ccc(Cl)cc2)o1)N1c2ccccc2CCc2ccccc21,4,-75,-2,1,75*

# Bioassay records from PubChem.
